Values belong to the compound of their own block, whether it stands above or below them.
How the values were obtained:
[1] = target: T1, Cyclooxygenase (Rattus norvegicus) (UniProt P35355+Q63921); assay: In vitro inhibitory activity against rat polymorphonuclear leukocyte Prostaglandin G/H synthase at 10 uM; format: protein assay
In short: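 Homogenate of glycogen-elicited rat peritoneal PMNs in 0.1 M Tris-HCl pH 8.2 with 10 μM NDGA, preincubated 5 min at 37 °C with compound (≤0.1% DMSO). [14C]arachidonic acid (8 μM) added with 4 mM glutathione and epinephrine; 10 min reaction. TxB2 and PGF2α separated by TLC and counted.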

Mus musculus = assay: In vivo inhibition of mouse ear inflammation; format: functional; set-up: concentration or dose not given beside the values
In short: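 Compound or ethanol vehicle applied topically to one ear of male DBA/2J mice 60 min before arachidonic acid (2 mg/ear). […] Groups of 5 mice.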

[2] = target: T2, Cysteinyl leukotriene receptor 1 (Cavia porcellus, UniProt Q2NNR5); assay: Activity to bind against [3H]LTD4 radioligand in guinea pig
T2 sequence (Q2NNR5 whole entry): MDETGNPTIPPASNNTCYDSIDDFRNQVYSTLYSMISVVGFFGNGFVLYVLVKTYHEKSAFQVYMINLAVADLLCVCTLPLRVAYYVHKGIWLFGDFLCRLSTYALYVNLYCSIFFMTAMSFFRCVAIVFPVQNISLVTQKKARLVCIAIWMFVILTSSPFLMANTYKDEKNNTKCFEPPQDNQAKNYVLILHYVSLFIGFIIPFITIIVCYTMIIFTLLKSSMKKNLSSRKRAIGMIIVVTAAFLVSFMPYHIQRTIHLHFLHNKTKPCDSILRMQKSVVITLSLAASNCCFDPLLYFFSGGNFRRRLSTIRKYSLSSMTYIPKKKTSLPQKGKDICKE

Cavia porcellus [3] = organism: Cavia porcellus; assay: Inhibitory activity against Leukotriene-D4 induced contractions; format: functional
Cavia porcellus [4] = organism: Cavia porcellus; assay: Inhibitory activity against Leukotriene C4 induced contractions; format: functional
Cyclooxygenase [5] = target: T3, Cyclooxygenase (Rattus norvegicus, UniProt P35355+Q63921); assay: In vitro inhibitory activity against polymorphonuclear leukocyte cyclooxygenase; format: protein assay
T3 sequence (P35355 whole entry): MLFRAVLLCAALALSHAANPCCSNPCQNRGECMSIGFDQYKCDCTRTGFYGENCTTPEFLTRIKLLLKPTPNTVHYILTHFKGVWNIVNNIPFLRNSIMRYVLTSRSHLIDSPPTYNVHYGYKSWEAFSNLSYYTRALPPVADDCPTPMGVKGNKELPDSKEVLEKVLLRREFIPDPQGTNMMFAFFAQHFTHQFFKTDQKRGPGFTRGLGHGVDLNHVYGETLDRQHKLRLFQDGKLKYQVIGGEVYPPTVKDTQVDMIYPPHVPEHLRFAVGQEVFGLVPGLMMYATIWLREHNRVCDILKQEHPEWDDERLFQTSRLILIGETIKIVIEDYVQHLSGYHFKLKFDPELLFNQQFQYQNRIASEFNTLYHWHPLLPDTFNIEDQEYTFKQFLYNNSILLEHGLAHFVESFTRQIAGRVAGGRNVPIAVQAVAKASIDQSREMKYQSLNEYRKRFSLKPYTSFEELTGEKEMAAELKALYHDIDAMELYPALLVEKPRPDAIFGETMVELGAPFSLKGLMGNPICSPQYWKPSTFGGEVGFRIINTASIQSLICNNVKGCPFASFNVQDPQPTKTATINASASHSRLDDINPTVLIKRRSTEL
T3 sequence (Q63921 whole entry): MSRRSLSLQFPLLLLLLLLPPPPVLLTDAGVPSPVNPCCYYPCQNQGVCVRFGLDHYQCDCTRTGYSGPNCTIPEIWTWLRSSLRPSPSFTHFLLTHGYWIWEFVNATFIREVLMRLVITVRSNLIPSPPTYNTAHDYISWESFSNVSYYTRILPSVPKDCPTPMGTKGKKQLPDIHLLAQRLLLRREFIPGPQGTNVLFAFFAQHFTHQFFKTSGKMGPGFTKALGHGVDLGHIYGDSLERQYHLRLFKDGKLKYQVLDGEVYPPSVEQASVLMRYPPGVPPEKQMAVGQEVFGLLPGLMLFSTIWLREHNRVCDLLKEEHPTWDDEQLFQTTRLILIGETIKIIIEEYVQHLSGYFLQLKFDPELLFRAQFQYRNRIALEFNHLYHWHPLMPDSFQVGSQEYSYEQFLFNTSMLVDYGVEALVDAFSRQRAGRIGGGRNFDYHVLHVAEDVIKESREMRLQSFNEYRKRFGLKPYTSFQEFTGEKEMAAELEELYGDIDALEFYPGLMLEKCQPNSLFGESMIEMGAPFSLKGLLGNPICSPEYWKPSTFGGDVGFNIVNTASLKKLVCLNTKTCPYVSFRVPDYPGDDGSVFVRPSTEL
In short: (§1)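 Glycogen-elicited peritoneal PMNs from Sprague-Dawley rats were homogenized at 0 °C in 0.1 M Tris-HCl pH 8.2 with 10 μM NDGA. Compound (DMSO ≤0.1%) was preincubated 5 min at 37 °C, then 8 μM [14C]arachidonic acid with 4 mM glutathione and epinephrine was added for 10 min. TxB2 and PGF2α were measured by TLC and scintillation counting.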

Cavia porcellus [6] = assay: In vivo inhibitory activity against guinea pig systemic anaphylaxis when administered a compound dose (60 mg/kg) perorally; format: functional; details: po
In short: (§2)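 Male Hartley guinea pigs sensitised ip with ovalbumin (2.7 mg/kg) plus LPS adjuvant, then challenged 2 weeks later with 1% ovalbumin aerosol for 30 s. Pretreated with pyrilamine, indomethacin and propranolol 20 min before challenge. Compound given in PEG 400 1 h before challenge.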

Cyclooxygenase [7] = target: T3, Cyclooxygenase; assay: In vitro inhibitory activity against rat polymorphonuclear leukocyte cyclooxygenase; format: protein assay; in short: as §1
[8] = target: T4, Polyunsaturated fatty acid 5-lipoxygenase (Rattus norvegicus) (UniProt P12527); assay: In vitro inhibitory activity against polymorphonuclear leukocyte 5-lipoxygenase in rat cell at 3 uM
T4 sequence (whole entry): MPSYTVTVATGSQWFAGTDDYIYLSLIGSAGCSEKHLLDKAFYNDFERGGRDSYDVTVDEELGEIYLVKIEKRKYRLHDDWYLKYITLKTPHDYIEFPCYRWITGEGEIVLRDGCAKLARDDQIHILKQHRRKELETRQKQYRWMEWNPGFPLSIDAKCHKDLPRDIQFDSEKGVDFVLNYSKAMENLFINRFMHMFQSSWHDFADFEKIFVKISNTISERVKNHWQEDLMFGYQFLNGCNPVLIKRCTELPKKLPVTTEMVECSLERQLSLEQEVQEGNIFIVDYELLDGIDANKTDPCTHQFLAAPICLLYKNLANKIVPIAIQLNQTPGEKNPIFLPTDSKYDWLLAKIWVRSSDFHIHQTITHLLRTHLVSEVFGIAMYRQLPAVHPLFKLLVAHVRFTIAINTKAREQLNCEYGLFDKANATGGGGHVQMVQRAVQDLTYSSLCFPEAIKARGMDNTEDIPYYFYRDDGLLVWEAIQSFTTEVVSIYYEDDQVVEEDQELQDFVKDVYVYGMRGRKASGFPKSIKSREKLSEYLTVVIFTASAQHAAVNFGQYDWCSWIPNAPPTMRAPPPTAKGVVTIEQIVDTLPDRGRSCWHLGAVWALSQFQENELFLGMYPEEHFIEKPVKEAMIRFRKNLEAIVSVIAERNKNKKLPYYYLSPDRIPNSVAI
In short: (§3)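 Intact glycogen-elicited peritoneal PMNs pooled from 4–5 Sprague-Dawley rats (250 g), preincubated 5 min at 30 °C with compound in DMSO (≤0.1% final) plus 1 μM indomethacin. Challenge with [14C]arachidonic acid (4 μM) and A23187 (0.8 μM) for 3 min. Extraction, TLC, 5-HETE by scintillation counting.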

Cavia porcellus [9] = assay: In vivo inhibitory activity against guinea pig systemic anaphylaxis when administered a compound dose (200 mg/kg) perorally; format: functional; details: po; in short: as §2
[10] = target: T5, Polyunsaturated fatty acid 5-lipoxygenase (Homo sapiens) (UniProt P09917); assay: In vitro inhibitory activity against polymorphonuclear leukocyte 5-lipoxygenase in human cell at 1 uM
T5 sequence (whole entry): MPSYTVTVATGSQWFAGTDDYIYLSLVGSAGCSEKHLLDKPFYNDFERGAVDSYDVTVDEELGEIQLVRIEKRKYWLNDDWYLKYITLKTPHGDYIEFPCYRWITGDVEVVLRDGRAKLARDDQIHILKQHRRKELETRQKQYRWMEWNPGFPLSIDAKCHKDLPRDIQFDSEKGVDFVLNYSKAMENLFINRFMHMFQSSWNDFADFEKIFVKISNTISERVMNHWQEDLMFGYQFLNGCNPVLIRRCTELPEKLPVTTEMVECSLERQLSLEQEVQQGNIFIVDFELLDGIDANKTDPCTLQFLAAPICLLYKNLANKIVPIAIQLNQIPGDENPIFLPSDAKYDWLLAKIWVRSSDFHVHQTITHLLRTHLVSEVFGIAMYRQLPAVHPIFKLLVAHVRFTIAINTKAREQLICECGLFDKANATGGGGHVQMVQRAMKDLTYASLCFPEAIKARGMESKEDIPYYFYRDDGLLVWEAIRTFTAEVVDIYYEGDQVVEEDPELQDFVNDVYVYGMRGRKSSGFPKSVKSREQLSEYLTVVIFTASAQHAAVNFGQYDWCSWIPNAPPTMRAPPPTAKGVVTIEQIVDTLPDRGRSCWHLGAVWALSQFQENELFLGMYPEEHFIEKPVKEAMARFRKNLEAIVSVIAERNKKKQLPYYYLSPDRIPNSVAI
In short: (§4)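 PMNs from venous blood of healthy volunteers, isolated by dextran sedimentation and Percoll gradient (>90% pure) and held in Ca/Mg PBS with 1 mg/mL glucose and 1 μM indomethacin. Challenged with calcium ionophore and [14C]arachidonic acid for 3 min. 5-HETE measured by TLC and scintillation counting; IC50 read graphically.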

[11] = target: T6, Arachidonate 12-lipoxygenase (Rattus norvegicus) (UniProt Q02759); assay: In vitro inhibitory activity against rat platelet 12-lipoxygenase at 100 uM
T6 sequence (whole entry): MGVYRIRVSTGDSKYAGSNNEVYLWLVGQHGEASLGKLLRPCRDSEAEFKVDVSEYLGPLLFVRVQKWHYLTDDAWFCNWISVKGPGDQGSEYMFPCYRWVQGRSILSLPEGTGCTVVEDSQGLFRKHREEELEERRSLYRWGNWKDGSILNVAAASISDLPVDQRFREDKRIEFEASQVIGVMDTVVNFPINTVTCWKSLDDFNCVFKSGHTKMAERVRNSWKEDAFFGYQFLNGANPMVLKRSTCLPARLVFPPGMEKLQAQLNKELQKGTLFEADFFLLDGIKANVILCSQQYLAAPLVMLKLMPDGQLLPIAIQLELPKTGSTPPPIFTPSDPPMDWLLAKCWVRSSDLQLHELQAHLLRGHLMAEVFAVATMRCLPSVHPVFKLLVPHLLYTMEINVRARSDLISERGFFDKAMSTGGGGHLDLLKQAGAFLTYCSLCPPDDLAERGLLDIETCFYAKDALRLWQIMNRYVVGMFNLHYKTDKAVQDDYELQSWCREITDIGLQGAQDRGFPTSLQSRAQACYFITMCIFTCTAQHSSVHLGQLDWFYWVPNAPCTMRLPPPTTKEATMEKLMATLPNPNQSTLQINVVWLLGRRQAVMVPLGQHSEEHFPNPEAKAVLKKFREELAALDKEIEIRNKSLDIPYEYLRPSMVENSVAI
In short: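 Cell-free cytosolic 12-lipoxygenase from Sprague-Dawley rat platelets (0.4 mg/mL), preincubated 5 min at 30 °C with compound in DMSO (≤0.1% final), 25 mM Tris pH 7.4, 1 μM indomethacin, 100 μM glutathione; reaction started with 6 μM [14C]arachidonic acid and quenched with citric acid/NDGA after 3 min. 12-HETE isolated by TLC and counted by scintillation; % inhibition, duplicate.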

Cyclooxygenase [12] = target: T3, Cyclooxygenase; assay: In vitro inhibitory activity against rat polymorphonuclear leukocyte Prostaglandin G/H synthase; format: functional; in short: as §1
[13] = target: T7, Polyunsaturated fatty acid 5-lipoxygenase (Homo sapiens, UniProt P09917); assay: In vitro inhibition of polymorphonuclear leukocyte derived human 5-lipoxygenase; in short: as §4
T7 sequence (P09917 whole entry): T5 sequence (whole entry)

[14] = target: T8, Polyunsaturated fatty acid 5-lipoxygenase (Rattus norvegicus, UniProt P12527); assay: In vitro inhibition of rat polymorphonuclear leukocyte 5-lipoxygenase; in short: as §3
T8 sequence (P12527 whole entry): T4 sequence (whole entry)

[15] = target: T1, Cyclooxygenase (Rattus norvegicus); assay: In vitro inhibitory activity against rat polymorphonuclear leukocyte Prostaglandin G/H synthase at 100 uM; format: functional; in short: as §1

- inhibition [1]: 38%
SMILES: CC(c1ccccc1)N(O)C(=O)Cc1ccc(OCc2ccccc2)cc1 (stereo not given)
- Inhibition (Mus musculus): 47%

- Ki [2]: > 100 µM
- IC50 (Cavia porcellus [3]): 5 µM
- IC50 (Cavia porcellus [4]): 4.2 µM
- IC50 (Cyclooxygenase [5]): < 10 µM
- IC50 (Cyclooxygenase [7]): 9 µM
SMILES: CN(O)C(=O)Cc1ccc(OCc2ccccc2)cc1
- inhibition in vivo at 60 mg/kg (Cavia porcellus [6]): 83%
- Inhibition (Mus musculus): 65%

- inhibition [8]: 11%
- inhibition [10]: -8%
SMILES: O=C(CCCc1ccccc1)NO [PHENYLBUTYRYLHYDROXAMIC ACID]
- inhibition in vivo at 200 mg/kg (Cavia porcellus [9]): 11%
- Inhibition (Mus musculus): 28%

- inhibition [11]: < 10%
- IC50 (Cyclooxygenase [12]): 75 µM
SMILES: O=C(c1ccc(OCc2ccccc2)cc1)N(O)CCc1ccccc1

- IC50 [13]: 0.12 µM
- IC50 [14]: 0.1 µM
- inhibition [11]: 47%
- inhibition [15]: 32%
SMILES: O=C(Cc1ccc(OCc2ccccc2)cc1)N(O)Cc1ccccc1
- Inhibition (Mus musculus): 37%
